Measured values as given in ChEMBL document CHEMBL1136314, “Biphenyl-based analogues of thiolactomycin, active against Mycobacterium tuberculosis mtFabH fatty acid condensing enzyme” (Bioorg Med Chem Lett, 2003).

target: T1, Mycobacterial beta-ketoacyl-[acyl-carrier-protein] synthase III (Mycobacterium tuberculosis, UniProt P9WNG3); test: In vitro inhibitory activity against the recombinant Mycobacterium tuberculosis Beta-ketoacyl-ACP synthase III mtFabH condensing enzyme.; design: species or system H37Rv
T1 sequence (P9WNG3 whole entry): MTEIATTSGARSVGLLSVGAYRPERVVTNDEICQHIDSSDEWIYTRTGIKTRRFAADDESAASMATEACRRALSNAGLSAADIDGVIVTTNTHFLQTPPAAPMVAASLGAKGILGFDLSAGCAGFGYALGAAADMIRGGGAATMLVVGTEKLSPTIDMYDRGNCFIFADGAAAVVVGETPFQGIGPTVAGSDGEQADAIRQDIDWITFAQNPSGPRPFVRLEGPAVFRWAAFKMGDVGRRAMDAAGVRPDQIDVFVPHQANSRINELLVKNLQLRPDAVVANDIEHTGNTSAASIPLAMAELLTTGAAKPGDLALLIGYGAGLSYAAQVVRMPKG
How it was run: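 Direct end-point scintillation proximity assay with E. coli-expressed recombinant mtFabH (1.0 nM), biotinylated malonyl-ecACP, and myristoyl-CoA in 100 mM sodium phosphate with 0.01% CHAPS and 1 mM DTT. Compounds in DMSO were tested from 500 down to 0.98. After a 5-min 30 °C preincubation, [3H]myristoyl-CoA was added and reacted 20 min at 30 °C. Ethanol quench, streptavidin beads, bead-bound radioactivity counted, IC50 derived.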

| SMILES | IC50 [µM] |
| --- | --- |
| CC1=C(O)C(C)(Cc2cc(F)cc(F)c2)SC1=O (configuration not stated) | 263 |
| CC1=C(O)C(C)(Cc2ccc(-c3ccc(CO)cc3)cc2)SC1=O (configuration not stated) | 19 |
| CC1=C(O)C(C)(Cc2ccc(-c3ccc(C=O)cc3)cc2)SC1=O (configuration not stated) | 29 |
| COc1cccc(CC2(C)SC(O)=C(C)C2=O)c1 (configuration not stated) | > 500 |
| CC1=C(O)C(C)(Cc2ccc(-c3ccc(C(C)(C)C)cc3)cc2)SC1=O (configuration not stated) | 25 |
| CC1=C(O)C(C)(Cc2ccc(-c3ccc(C)cc3)cc2)SC1=O (configuration not stated) | 52 |
| CC1=C(O)C(C)(Cc2ccccc2)SC1=O (configuration not stated) | > 250 |
| CC1=C(O)C(C)(Cc2ccc(I)cc2)SC1=O (configuration not stated) | 153 |
| CC(=O)Nc1cccc(-c2ccc(CC3(C)SC(O)=C(C)C3=O)cc2)c1 (configuration not stated) | 119 |
| CC1=C(O)C(C)(Cc2ccc(-c3ccc(COCc4ccccc4)cc3)cc2)SC1=O (configuration not stated) | 17 |
| CC1=C(O)C(C)(Cc2ccc(F)cc2F)SC1=O (configuration not stated) | 246 |
| CC1=C(O)C(C)(Cc2cccc(Oc3ccccc3)c2)SC1=O (configuration not stated) | 52 |
| CC1=C(O)C(C)(Cc2cccc(-c3ccccc3)c2)SC1=O (configuration not stated) | 215 |
| COc1ccc(CC2(C)SC(O)=C(C)C2=O)cc1 (configuration not stated) | 155 |
| CC1=C(O)C(C)(Cc2ccc(C(C)(C)C)cc2)SC1=O (configuration not stated) | 43 |
| CC1=C(O)C(C)(Cc2ccc(-c3ccccc3)cc2)SC1=O (configuration not stated) | 51 |
| CC1=C(O)C(C)(Cc2ccc(C)cc2)SC1=O (configuration not stated) | 112 |
